Rows were chosen to be rich in hits. Some 1.4% of all compounds tested hit in one or more screens of this group.
Cardio protect – protects H9c2 cardiomyocytes from peroxide injury. 360,000 tested, 0.63% active. protection from H2O2 cell death, % at 20 µM. AID 588492. H2O2 injury protection, ATPLite, 2 h;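 active means compounds giving at least 50% protection of heart cells from peroxide-induced death in the single-dose screen, raw or plate-pattern-corrected value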;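 further: 0% = DMSO wells with peroxide and 100% = DMSO wells without peroxide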
DAGLB inh – diacylglycerol lipase beta (human) inhibition; inhibition, % at 5.17 µM; HEK293T DAGLB membrane lysate, EnzChek fluorogenic substrate; 340,000 tested, 0.059% active; Q8NCG7; AID 504411; in the data active means inhibition above about 34%;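 further: 0% = enzyme with vehicle and 100% = wells lacking enzyme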
Target sequence (Q8NCG7 whole entry, looked up): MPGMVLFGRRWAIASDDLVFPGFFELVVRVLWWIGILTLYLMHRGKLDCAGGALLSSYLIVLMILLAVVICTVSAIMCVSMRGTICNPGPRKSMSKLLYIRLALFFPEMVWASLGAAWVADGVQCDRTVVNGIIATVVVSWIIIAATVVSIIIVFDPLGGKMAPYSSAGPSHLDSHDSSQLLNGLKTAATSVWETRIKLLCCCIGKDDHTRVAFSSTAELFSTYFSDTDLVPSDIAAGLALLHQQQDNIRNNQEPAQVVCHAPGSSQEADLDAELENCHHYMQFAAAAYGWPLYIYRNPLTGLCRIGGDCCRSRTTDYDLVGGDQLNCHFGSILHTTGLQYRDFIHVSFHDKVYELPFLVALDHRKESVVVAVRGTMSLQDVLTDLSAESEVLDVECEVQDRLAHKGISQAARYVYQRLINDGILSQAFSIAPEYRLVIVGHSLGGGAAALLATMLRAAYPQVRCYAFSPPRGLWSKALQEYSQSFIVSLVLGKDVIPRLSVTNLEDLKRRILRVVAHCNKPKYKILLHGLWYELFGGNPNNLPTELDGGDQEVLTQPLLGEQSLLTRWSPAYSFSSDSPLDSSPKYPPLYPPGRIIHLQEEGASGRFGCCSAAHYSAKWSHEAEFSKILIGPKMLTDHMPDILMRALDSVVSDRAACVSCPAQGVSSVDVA
Tn7 DDE FP – inhibitors of Tn7 peptide binding to human fibrin DD(E). AID 720508. FP displacement of FITC-Tn7 peptide from fibrin DD(E); 0% = median of compound wells per plate. P02675. 370,000 tested, 0.13% active. inhibition, % at 8.3 µM;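 active means inhibition above the mean of compounds falling within the control limits plus 3 SD of them, cut at about 14% in these data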;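 further: 0% = plate median of compound wells and 100% = 10 µM Aha-Tn7 peptide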
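Measure: % inhibition scaled between sample-field median and high-control FP; Test system: human fibrin DD(E); Quantity: 2 µM final DD(E) protein; Doses: one dose, 8.3 µM nominal; Schedule: compound with protein 10 min, then 3 h after probe, room temperature; Detection: fluorescence polarization; Medium: Tris buffer with calcium and detergent, pH 7.8.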
MT1-MMP act inh – MT1-MMP (human) activation inhibition. GFP/RFP ratio change, % at 20 µM. AID 651647. P50281. 360,000 tested, 0.061% active. HT1080 RFP-PRO-GFP cells, GFP/RFP ratio fluorescence, overnight; percent of plate control window, DMSO zero;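 active means GFP/RFP ratio change of at least 30% with cell ATP level not reduced by more than half and red fluorescence within 50% of control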
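Material: RFP-PRO-GFP reporter HT1080 cells. Dosing: single-point 20 µM compound, 1% DMSO. Controls: DMSO and RFP-L50D-GFP cell wells. Timing: cells overnight before dosing, compound overnight, 37 °C, 5% CO2. Measure: GFP/RFP fluorescence ratio.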
H9c2 TAG inh – triacylglycerol accumulation inhibition; H9c2 cells, Nile Red lipid (TAG) fluorescence; cells loaded with 200 µM oleic acid; inhibition, % at 12.5 µM; 230,000 tested, 0.66% active; AID 651582;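 active means pattern-corrected inhibition of lipid staining of at least 50% with the nuclear-stain viability signal not falling by more than 50%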;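 further: 0% = DMSO wells and 100% = triacsin C control wells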
DDE Tn6 FP inh – inhibitors of Tn6 peptide binding to human fibrin DD(E); AID 720509; Fibrin DD(E) TRITC-Tn6 fluorescence polarization displacement; inhibition, % at 8.3 µM; 370,000 tested, 0.21% active; P02675;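 active means inhibition above a per-campaign cutoff: mean of compounds within control limits plus 3 SD, cut at about 15% in these data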;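 further: 0% = median of all compound wells on the plate and 100% = blocking peptide control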
* = called active by the depositor; · = no result shown.

SMILES | Cardio protect | DAGLB inh | Tn7 DDE FP | MT1-MMP act inh | H9c2 TAG inh | DDE Tn6 FP inh
CC(=O)NCCC(=O)Nc1sc2c(c1-c1nc3ccccc3[nH]1)CCCC2 | 36 | 1 | 9 | 5 | · | 4
O=c1[nH]c(CSc2nc3ccccc3s2)nc2ccccc12 | 1 | 0 | 0 | 1 | 2 | -1
CC(C)(C)c1nnc(N/N=C/c2cc(Br)ccc2O)n(N)c1=O | 76* | 10 | 2 | -1 | · | 8
COc1ccc(/C=C2\CC3(OC(=O)C4CCCCC4)CCCN2C3)cc1 (centres undefined) | · | · | 2 | · | · | 1
CCn1c(O)c(/C=N/N=C/c2ccccc2)c2ccc(C3=NNC(=O)CC3)cc21 | 76* | 5 | 3 | -12 | · | 5
COc1cc(C(=O)N/N=C/c2ccc(OC(=O)c3ccccc3)c(OC)c2)ccc1O | 52* | -3 | 1 | 3 | 2 | -11
CCOC(=O)c1cc2c(=O)n3cccc(C)c3nc2n(CCCOC)c1=NC(=O)c1cccnc1 | 101* | 1 | -1 | 2 | 23 | 1
Nc1c(C(=O)O)ccc2c1C(=O)c1ccccc1C2=O | 2 | 30 | 3 | 31 | -10 | 15
Cc1ccc(N2C(=O)CS/C2=C(\C(Cl)=C(Cl)Cl)[N+](=O)[O-])cc1 | 69* | 11 | -3 | -3 | · | -5
CCCN1C(=O)/C(=C2\SC(N3CCCCC3)=NC2=O)c2ccccc21 | -28 | 7 | -2 | 10 | 51* | -8
CCCOc1ccc(C(=O)NCCO)cc1 | 5 | 1 | -9 | 7 | -8 | 5
Cc1sc2nc(SCC(=O)N3CCCC3)[nH]c(=O)c2c1C | 80* | 1 | 3 | 2 | -1 | -6
CCN(CC)CCn1c(NC(=O)c2ccccc2O)nc2ccccc21 | 30 | -5 | 1 | 3 | 29 | -1
Cc1ccc(C(=O)C2C(=O)c3ccccc3C2=O)cc1 | 4 | 4 | 5 | -183 | · | -7
O=C(CCc1nc2ccccc2c(=O)[nH]1)NNC(=O)COc1cccc(F)c1 | 96* | -2 | -5 | 0 | 20 | 4
C=CCN=C1NC(c2cccc(Cl)c2)C(C(=O)OC)=C(C)N1Cc1cccc(C(F)(F)F)c1 (centres undefined) | · | · | -11 | · | · | -7
COC(=O)c1c(NC(=O)c2nc3ccccc3s2)sc2c1CCN(C(C)=O)C2 | 58* | -2 | · | -6 | 25 | ·
CN(C)CC(=O)N[C@H]1C[C@@H]2O[C@@H](CO)CC[C@@H]2O[C@@H]1CCc1ccc(-c2ccc(F)cc2)cc1 | · | · | -1 | · | · | -2
COC(=O)c1cc(C)nc2c1C(=O)C(=O)C=C2N1CCOCC1 | -10 | -19 | -5 | -14 | · | 7
COC(=O)C1=C(C)N(Cc2ccccc2)C(=NCc2cc(OC)c(OC)c(OC)c2)N[C@H]1c1ccccc1 | · | 0 | · | · | · | ·
Fc1ccc(-n2cc(-c3ccccc3)c3c(=S)nc[nH]c32)cc1 | 85* | 0 | 0 | -1 | · | 4
CC(=O)c1cccc(NC(=O)C(Sc2ncnc3ccccc23)c2ccccc2)c1 (centres undefined) | 11 | 2 | -1 | -2 | · | -5
CC(=NNC(=O)CSc1nnc(-c2ccccc2)n1-c1ccccc1)c1cccc([N+](=O)[O-])c1 | · | · | -8 | · | · | 1
C=CCn1c(N)c(C(=O)Nc2ccc(C)c(C)c2)c2nc3ccccc3nc21 | -3 | -3 | -4 | -5 | 54* | -2
COc1ccc(CC(N)c2csc(NC(=O)c3cc(C(C)(C)C)nn3Cc3ccccc3)n2)cc1 (centres undefined) | -29 | · | -8 | -12 | 112* | -6
SMILES | Cardio protect | DAGLB inh | Tn7 DDE FP | MT1-MMP act inh | H9c2 TAG inh | DDE Tn6 FP inh
CCOc1ccccc1Nc1nnc(SCc2nnc(-c3cc(OC)c(OC)c(OC)c3)o2)s1 | 68* | 4 | -1 | 11 | · | -7
CCCn1c(NC(=O)c2ccc(C)cc2)nc2ccccc21 | 39 | -8 | 4 | -8 | -17 | 4
Nc1nc2c(c(=O)[nH]1)CN(Cc1ccccc1)CC2 | 2 | -2 | 2 | 0 | 1 | 10
CCc1nc2ccccc2c(C(=O)OCc2nc3ccccc3c(=O)[nH]2)c1C | 56* | 1 | 2 | 0 | 17 | -4
Cn1c(=O)c2c(ncn2CC(=O)OCC(=O)Nc2cc(Cl)ccc2C#N)n(C)c1=O | 2 | 2 | 4 | -2 | 12 | 4
O=C(CCc1ccccc1)N[C@H]1[C@H](OC(=O)c2ccc3ccccc3n2)CCC[C@@]12C(=O)N(Cc1ccccc1)c1ccccc12 | · | · | -10 | · | · | -8
Oc1cccc(/C=N/NC(=S)NCCN2CCOCC2)c1O | 49* | -3 | 2 | 3 | 11 | -3
O=C(CCCn1c(SCC(=O)c2ccc(O)c(O)c2)nc2ccccc2c1=O)NCC1CCCO1 (centres undefined) | 53* | 3 | 4 | 6 | · | -3
O=C(CSc1nnc(-c2ccc(Cl)cc2)n1-c1ccccc1)Nc1ccc(Oc2ccccc2)cc1 | · | · | -2 | · | · | -2
CCNC(=O)C[C@H]1CC[C@H]2[C@@H](COc3ccc(NC(=O)c4ccc5c(c4)OCO5)cc3C(=O)N2C)O1 | · | · | -14 | · | · | 5
O=C(c1cc2nc(-c3ccccc3)cc(-c3ccccc3)n2n1)N1CCCC1 | 27 | -4 | 0 | -3 | 10 | 5
O=C1C=C(NCCc2cc(Br)c(O)c(Br)c2)C(=O)c2ncccc21 | -20 | 6 | 1 | -9 | 53* | 5
O=C(N1CCC(n2nc(-c3ccccc3)oc2=O)CC1)C1(c2ccccc2)CCCC1 | · | · | 1 | · | · | -4
CCCC(=O)NC(c1ccco1)c1cc([N+](=O)[O-])c2cccnc2c1O (centres undefined) | 55* | 13 | -3 | -24 | -1 | 4
O=C(N/N=C/c1ccc([N+](=O)[O-])o1)c1cc2ccccc2o1 | -11 | -1 | 0 | -11 | 10 | 3
Cc1cccc(NC(=O)c2nc[nH]c2C(=O)NCCCNC(=O)c2[nH]cnc2C(=O)Nc2cccc(C)c2)c1 | 62* | 0 | -10 | -9 | 84* | 6
CCCCn1c(=NC(=O)c2cccnc2)c(C#N)cc2c(=O)n3cccc(C)c3nc21 | 54* | 3 | 2 | -6 | 3 | -5
CC(=O)Oc1ccc(C(=O)OCC(=O)c2c(N)n(C)c(=O)n(C)c2=O)cc1OC(C)=O | 65* | -1 | -2 | 4 | -5 | 0
Cc1ccc(-n2c(Cc3cccs3)nnc2SCc2ccc([N+](=O)[O-])cc2)cc1 | · | · | -5 | · | · | 1
Oc1ccc(C2CNCc3sccc32)cc1O (centres undefined) | 54* | 1 | -1 | 0 | -5 | -4

Source: PubChem (several laboratories)
